# ChEMBL document CHEMBL2157875, “Design, synthesis and in vitro evaluation of a series of α-substituted phenylpropanoic acid PPARγ agonists to further investigate the stereochemistry-activity relationship” (Bioorg Med Chem, 2012)
# Key:
# Assay type in all cases: cell-based
# [1] = molecular target: PPAR delta/gamma (Homo sapiens) (UniProt P37231+Q03181); assay: Selectivity ratio of EC50 for human PPARdelta expressed in human HEK293 cells to EC50 for human PPARgamma expressed in human HEK293 cells
# HEK293 = assay: Selectivity ratio of EC50 for human PPARalpha expressed in human HEK293 cells to EC50 for human PPARgamma expressed in human HEK293 cells
# [2] = molecular target: T1, Peroxisome proliferator-activated receptor gamma (Homo sapiens, UniProt P37231); assay: Transactivation of human PPARgamma expressed in human HEK293 cells after 16 to 20 hrs by dual luciferase beta-galactosidase reporter gene assay
# T1 sequence (P37231 whole entry): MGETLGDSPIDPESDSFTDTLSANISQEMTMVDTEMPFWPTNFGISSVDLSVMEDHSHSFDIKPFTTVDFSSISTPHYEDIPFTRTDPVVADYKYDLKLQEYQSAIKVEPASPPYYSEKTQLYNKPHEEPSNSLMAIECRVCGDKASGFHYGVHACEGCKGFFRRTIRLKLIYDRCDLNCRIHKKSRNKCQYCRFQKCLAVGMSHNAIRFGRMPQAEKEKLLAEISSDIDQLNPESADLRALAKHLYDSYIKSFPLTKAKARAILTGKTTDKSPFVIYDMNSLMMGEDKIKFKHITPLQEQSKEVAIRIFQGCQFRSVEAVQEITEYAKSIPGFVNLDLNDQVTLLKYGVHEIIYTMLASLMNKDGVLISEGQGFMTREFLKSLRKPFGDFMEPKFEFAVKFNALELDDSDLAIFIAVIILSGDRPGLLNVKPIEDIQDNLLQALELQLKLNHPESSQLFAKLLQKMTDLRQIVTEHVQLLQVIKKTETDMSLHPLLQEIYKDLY
# How it was run: (§1)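 HEK293 cells were grown in DMEM with 5% FBS and antibiotic-antimycotic at 37 °C in 5% CO2. They were co-transfected by calcium phosphate with 50 ng reporter, 20 ng pCMX-β-galactosidase and 15 ng of each receptor plasmid, made up to 150 ng with pGEM carrier. Ligands were added 8 h later and cells harvested about 16–20 h after. Luciferase was normalized to β-galactosidase; means of triplicates.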
# [3] = molecular target: T2, Peroxisome proliferator-activated receptor gamma (Homo sapiens) (UniProt P37231); assay: Transactivation of human PPARgamma expressed in human HEK293 cells assessed as concentration required for maximum activity after 16 to 20 hrs by dual luciferase beta-galactosidase reporter gene assay; how it was run: as §1
# T2 sequence (whole entry): T1 sequence (P37231 whole entry)
# [4] = molecular target: T3, Peroxisome proliferator-activated receptor delta (Homo sapiens, UniProt Q03181); assay: Transactivation of human PPARdelta expressed in human HEK293 cells after 16 to 20 hrs by dual luciferase beta-galactosidase reporter gene assay
# T3 sequence (Q03181 whole entry): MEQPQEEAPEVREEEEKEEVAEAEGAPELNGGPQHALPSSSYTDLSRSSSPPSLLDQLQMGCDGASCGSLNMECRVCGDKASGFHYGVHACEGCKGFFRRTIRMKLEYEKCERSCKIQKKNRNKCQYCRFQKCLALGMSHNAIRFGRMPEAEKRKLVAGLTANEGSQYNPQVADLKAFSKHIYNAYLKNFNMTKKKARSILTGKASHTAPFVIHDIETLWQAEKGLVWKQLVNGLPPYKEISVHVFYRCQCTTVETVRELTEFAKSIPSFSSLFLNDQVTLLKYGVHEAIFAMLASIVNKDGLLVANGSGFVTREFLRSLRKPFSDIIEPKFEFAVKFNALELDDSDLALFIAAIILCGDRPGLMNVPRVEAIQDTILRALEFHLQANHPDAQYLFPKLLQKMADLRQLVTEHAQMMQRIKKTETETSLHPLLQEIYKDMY
# How it was run: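 HEK293 cells grown in DMEM with 5% FBS and antibiotic-antimycotic at 37 °C, 5% CO₂. Calcium phosphate cotransfection per well of 50 ng reporter, 20 ng pCMX-β-galactosidase, 15 ng receptor expression plasmid, pGEM carrier to 150 ng. Ligands added 8 h post-transfection, cells harvested ~16–20 h later. Luciferase normalised to β-galactosidase; means of triplicates.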
# [5] = molecular target: T4, Peroxisome proliferator-activated receptor alpha (Homo sapiens, UniProt Q07869); assay: Transactivation of human PPARalpha expressed in human HEK293 cells after 16 to 20 hrs by dual luciferase beta-galactosidase reporter gene assay; how it was run: as §1
# T4 sequence (Q07869 whole entry): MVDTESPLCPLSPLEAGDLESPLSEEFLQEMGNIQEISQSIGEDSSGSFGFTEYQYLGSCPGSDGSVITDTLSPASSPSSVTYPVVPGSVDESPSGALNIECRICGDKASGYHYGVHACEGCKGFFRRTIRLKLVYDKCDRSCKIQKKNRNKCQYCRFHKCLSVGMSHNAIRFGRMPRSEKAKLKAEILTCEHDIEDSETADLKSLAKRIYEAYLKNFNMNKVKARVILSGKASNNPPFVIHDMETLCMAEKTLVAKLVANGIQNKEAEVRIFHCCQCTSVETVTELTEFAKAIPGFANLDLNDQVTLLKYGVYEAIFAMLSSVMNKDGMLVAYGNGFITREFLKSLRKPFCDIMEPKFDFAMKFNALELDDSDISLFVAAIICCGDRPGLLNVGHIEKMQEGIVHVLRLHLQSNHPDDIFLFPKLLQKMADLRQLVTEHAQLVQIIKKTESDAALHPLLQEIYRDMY
SMILES,Ratio EC50 [1],Ratio EC50 (HEK293),EC50 [2] [nM],Activity [3] [µM],EC50 [4] [nM],EC50 [5] [nM]
CCCOc1ccc(C[C@H](CC2CCCCC2)C(=O)O)cc1CNC(=O)c1ccc(C23CC4CC(CC(C4)C2)C3)cc1,240,240,22,1,–,–
CCCOc1ccc(C[C@@H](CC2CCCCC2)C(=O)O)cc1CNC(=O)c1ccc(C23CC4CC(CC(C4)C2)C3)cc1,240,240,12,1,–,–
CCCOc1ccc(C[C@H](CC)C(=O)O)cc1CNC(=O)c1ccc(C23CC4CC(CC(C4)C2)C3)cc1,–,–,–,–,130,–
CCCOc1ccc(C[C@@H](CCc2ccccc2)C(=O)O)cc1CNC(=O)c1ccc(C23CC4CC(CC(C4)C2)C3)cc1,50,50,34,1,–,1760
CCCOc1ccc(C[C@H](CCc2ccccc2)C(=O)O)cc1CNC(=O)c1ccc(C23CC4CC(CC(C4)C2)C3)cc1,50,50,9.2,0.05,–,770
